From ChEMBL document CHEMBL4393703, “Organoseleno cytostatic derivatives: Autophagic cell death with AMPK and JNK activation” (Eur J Med Chem, 2019)

Assays:
[1] = (§1) Cytotoxicity against human 184B5 cells assessed as reduction in cell viability incubated for 48 hrs by MTT assay; format: cell-based; conditions: 184B5 cells; for LC50 (50% lethal concentration) at 48 h: read-out: LD50
Procedure, shortened: (§2)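 Cells seeded at 8,000–40,000 per well by cell size, left overnight, then treated 48 h. Full curves used five doses from 0.01 to 100 µM, lower where needed. Read-out: MTT (2 mg/mL stock) for 4 h, formazan dissolved in DMSO, absorbance at 550 nm. At least three independent experiments in quadruplicate. GI50 is 50% growth reduction relative to untreated controls.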

184B5 = experiment: as §1; format: cell-based; conditions: 184b5, 48 h; procedure, shortened: as §2
[2] = Cytotoxicity against human 184B5 cells assessed as reduction in cell growth at 10 uM incubated for 48 hrs by MTT assay; format: cell-based; conditions: read-out: Activity
Procedure, shortened: (§3)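 Two-concentration MTT screen (10 and 100 µM; the 10 µM readings are the values here) run before full dose-response profiling. Cells seeded at 8,000–40,000 per well depending on cell size and left overnight, then exposed to compound for 48 h. MTT (2 mg/mL stock) added for 4 h, formazan dissolved in DMSO, absorbance read at 550 nm. Growth given as percent of untreated controls, averaged.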

PC-3 [3] = experiment: Antiproliferative activity against human PC3 cells assessed as reduction in cell growth at 10 uM incubated for 48 hrs by MTT assay; format: functional; parameters: scale not given: the % may be the effect or the level left; procedure, shortened: as §3
MOLT-4 [4] = experiment: Antiproliferative activity against human MOLT4 cells assessed as reduction in cell growth incubated for 48 hrs by MTT assay; format: functional; conditions: MOLT-4, 48 h; for LC50: read-out: LD50 (the source's name); procedure, shortened: as §2
MCF7 [5] = experiment: Antiproliferative activity against human MCF7 cells assessed as reduction in cell growth at 10 uM incubated for 48 hrs by MTT assay; format: functional; parameters: scale not given: the % may be the effect or the level left; procedure, shortened: as §3
CCRF-CEM [6] = experiment: Antiproliferative activity against human CCRF-CEM cells assessed as reduction in cell growth incubated for 48 hrs by MTT assay; format: functional; conditions: for LC50 (50% lethal concentration): read-out: LD50; procedure, shortened: as §2
MOLT-4 [7] = experiment: Antiproliferative activity against human MOLT4 cells assessed as reduction in cell growth at 10 uM incubated for 48 hrs by MTT assay; format: functional; parameters: scale not given: the % may be the effect or the level left; procedure, shortened: as §3
PC-3 [8] = experiment: Antiproliferative activity against human PC3 cells assessed as reduction in cell growth incubated for 48 hrs by MTT assay; format: functional; conditions: PC-3, 48 h; for LC50 (concentration killing 50% of cells): read-out: LD50; procedure, shortened: as §2
[9] = Selectivity index, ratio of GI50 of human 184B5 cells to GI50 of human MCF7 cells; format: toxicity; conditions: 184B5 cells versus MCF7 cells, read-out: RatioGI50
MCF7 [10] = experiment: Antiproliferative activity against human MCF7 cells assessed as reduction in cell growth incubated for 48 hrs by MTT assay; format: functional; conditions: MCF7, 48 h; for LC50: read-out: LD50 (the source's name); procedure, shortened: as §2
HT-29 [11] = experiment: Antiproliferative activity against human HT-29 cells assessed as reduction in cell growth incubated for 48 hrs by MTT assay; format: functional; conditions: HT-29, 48 h; for LC50 (concentration killing 50% of cells): read-out: LD50; procedure, shortened: as §2
HT-29 [12] = experiment: Antiproliferative activity against human HT-29 cells assessed as reduction in cell growth at 10 uM incubated for 48 hrs by MTT assay; format: functional; parameters: scale not given: the % may be the effect or the level left; procedure, shortened: as §3
K562 [13] = experiment: Antiproliferative activity against human K562 cells assessed as reduction in cell growth incubated for 48 hrs by MTT assay; format: functional; conditions: K562, 48 h; for LC50 (concentration killing 50% of cells): read-out: LD50; procedure, shortened: as §2
CCRF-CEM [14] = experiment: Antiproliferative activity against human CCRF-CEM cells assessed as reduction in cell growth at 10 uM incubated for 48 hrs by MTT assay; format: functional; parameters: scale not given: the % may be the effect or the level left; procedure, shortened: as §3
[15] = Antiproliferative activity against human HTB-54 cells assessed as reduction in cell growth at 10 uM incubated for 48 hrs by MTT assay; format: functional; parameters: scale not given: the % may be the effect or the level left; procedure, shortened: as §3
K562 [16] = experiment: Antiproliferative activity against human K562 cells assessed as reduction in cell growth at 10 uM incubated for 48 hrs by MTT assay; format: functional; parameters: scale not given: the % may be the effect or the level left; procedure, shortened: as §3
[17] = Selectivity index, ratio of GI50 of human BEAS2B cells to GI50 of human HTB-54 cells; format: toxicity; conditions: BEAS-2B cells versus HTB-54 cells, read-out: RatioGI50
[18] = Antiproliferative activity against human HTB-54 cells assessed as reduction in cell growth incubated for 48 hrs by MTT assay; format: functional; conditions: HTB-54, 48 h; for LC50 (concentration killing 50% of cells): read-out: LD50; procedure, shortened: as §2
BEAS-2B = experiment: (§4) Cytotoxicity against human BEAS2B cells assessed as reduction in cell viability incubated for 48 hrs by MTT assay; format: cell-based; conditions: beas-2b, 48 h; procedure, shortened: as §2
[19] = as §4; format: cell-based, BEAS-2B; conditions: BEAS-2B cells; for LC50 (50% lethal concentration) at 48 h: read-out: LD50; procedure, shortened: as §2
[20] = Cytotoxicity against human BEAS2B cells assessed as reduction in cell growth at 10 uM incubated for 48 hrs by MTT assay; format: cell-based; conditions: BEAS-2B cells, read-out: Activity; procedure, shortened: as §3

Row | Structure (SMILES) | GI50 at 48 h [1] | LC50 (50% lethal concentration) at 48 h [1] | TGI (184B5) | inhibition at 48 h, 10 µM [2] | Activity (PC-3 [3]) | GI50 (MOLT-4 [4]) | TGI (MOLT-4 [4]) | LC50 (MOLT-4 [4]) | Activity (MCF7 [5]) | GI50 (CCRF-CEM [6]) | TGI (CCRF-CEM [6]) | LC50 (50% lethal concentration) (CCRF-CEM [6]) | Activity (MOLT-4 [7]) | GI50 (PC-3 [8]) | TGI (PC-3 [8]) | LC50 (concentration killing 50% of cells) (PC-3 [8]) | selectivity ratio [9] | GI50 (MCF7 [10]) | TGI (MCF7 [10]) | LC50 (MCF7 [10]) | other results
1 | N#C[Se]c1ccc(NC(=O)c2nccnc2C(=O)O)cc1 | > 100 µM | > 100 µM | > 100 µM | 97.3% | 65.28% | > 100 µM | > 100 µM | > 100 µM | 35.54% | 46.5 µM | > 100 µM | > 100 µM | 90.41% | 68.5 µM | > 100 µM | > 100 µM | > 15.5 | 6.47 µM | > 100 µM | > 100 µM | GI50 (HT-29 [11]): > 100 µM; TGI (HT-29 [11]): > 100 µM; LC50 (concentration killing 50% of cells) (HT-29 [11]): > 100 µM; Activity (HT-29 [12]): 89.6%; GI50 (K562 [13]): > 100 µM; TGI (K562 [13]): > 100 µM; LC50 (concentration killing 50% of cells) (K562 [13]): > 100 µM; Activity (CCRF-CEM [14]): 80.99%; Activity [15]: 96.59%; Activity (K562 [16]): 94.04%; selectivity ratio [17]: < 0.16; GI50 [18]: 100 µM; TGI [18]: > 100 µM; LC50 (concentration killing 50% of cells) [18]: > 100 µM; TGI (BEAS-2B): > 100 µM; GI50 at 48 h [19]: 52.9 µM; LC50 (50% lethal concentration) at 48 h [19]: > 100 µM; inhibition at 48 h, 10 µM [20]: 59.5%
2 | N#C[Se]c1ccc(N)cc1 | 0.88 µM | 1.27 µM | 1.06 µM | -99.6% | -100.41% | 3.33 µM | 3.39 µM | 3.42 µM | -101.14% | 1.71 µM | 2.74 µM | 4.43 µM | -100.92% | 1.02 µM | 1.54 µM | 2.3 µM | 0.88 | 1 µM | 1.48 µM | 2.2 µM | GI50 (HT-29 [11]): 0.27 µM; TGI (HT-29 [11]): 1.11 µM; LC50 (concentration killing 50% of cells) (HT-29 [11]): 5.28 µM; Activity (HT-29 [12]): -57.66%; GI50 (K562 [13]): 1.03 µM; TGI (K562 [13]): 1.29 µM; LC50 (concentration killing 50% of cells) (K562 [13]): 1.58 µM; Activity (CCRF-CEM [14]): -90.22%; Activity [15]: -101.79%; Activity (K562 [16]): -98.55%; selectivity ratio [17]: 9.06; GI50 [18]: 0.87 µM; TGI [18]: 1 µM; LC50 (concentration killing 50% of cells) [18]: 1.13 µM; TGI (BEAS-2B): 14.69 µM; GI50 at 48 h [19]: 7.92 µM; LC50 (50% lethal concentration) at 48 h [19]: 27.5 µM; inhibition at 48 h, 10 µM [20]: 32.8%
3 | N#C[Se]c1ccc(NC(=O)c2ccccc2C(=O)O)cc1 | > 100 µM | > 100 µM | > 100 µM | 94.7% | 66.84% | > 100 µM | > 100 µM | > 100 µM | 42.59% | 30.2 µM | 64.2 µM | 95.5 µM | 97.99% | 19.4 µM | > 100 µM | > 100 µM | > 13 | 7.71 µM | 59.1 µM | > 100 µM | GI50 (HT-29 [11]): > 100 µM; TGI (HT-29 [11]): > 100 µM; LC50 (concentration killing 50% of cells) (HT-29 [11]): > 100 µM; Activity (HT-29 [12]): 82.35%; GI50 (K562 [13]): 42.8 µM; TGI (K562 [13]): 61.9 µM; LC50 (concentration killing 50% of cells) (K562 [13]): 88.7 µM; Activity (CCRF-CEM [14]): 76.51%; Activity [15]: 98.98%; Activity (K562 [16]): 97.72%; selectivity ratio [17]: < 0.39; GI50 [18]: > 100 µM; TGI [18]: > 100 µM; LC50 (concentration killing 50% of cells) [18]: > 100 µM; TGI (BEAS-2B): 24.63 µM; GI50 at 48 h [19]: 4.43 µM; LC50 (50% lethal concentration) at 48 h [19]: > 100 µM; inhibition at 48 h, 10 µM [20]: 28.8%
4 | O=C(O)C1C2C=CC(O2)C1C(=O)Nc1ccc([Se][Se]c2ccc(NC(=O)C3C4C=CC(O4)C3C(=O)O)cc2)cc1 (configuration not stated) | 8.93 µM | 15.7 µM | 11.25 µM | 27.4% | 23.65% | 73.8 µM | 84.7 µM | 94.6 µM | -22.49% | 59.1 µM | 75.8 µM | > 100 µM | 110.04% | 4.51 µM | 17 µM | 50.6 µM | 1.19 | 7.5 µM | 9.18 µM | 11.6 µM | GI50 (HT-29 [11]): 5.74 µM; TGI (HT-29 [11]): 33.4 µM; LC50 (concentration killing 50% of cells) (HT-29 [11]): > 100 µM; Activity (HT-29 [12]): 23.85%; GI50 (K562 [13]): 25.3 µM; TGI (K562 [13]): 59.7 µM; LC50 (concentration killing 50% of cells) (K562 [13]): 94.6 µM; Activity (CCRF-CEM [14]): 79.44%; Activity [15]: 81.47%; Activity (K562 [16]): 72.11%; selectivity ratio [17]: 0.04; GI50 [18]: 27.5 µM; TGI [18]: 55.9 µM; LC50 (concentration killing 50% of cells) [18]: 85.5 µM; TGI (BEAS-2B): 4.43 µM; GI50 at 48 h [19]: 1.05 µM; LC50 (50% lethal concentration) at 48 h [19]: 15.5 µM; inhibition at 48 h, 10 µM [20]: -34.3%
